Reference: ChEMBL document CHEMBL4043246, “Discovery of novel [1,2,4]triazolo[4,3-a]quinoxaline aminophenyl derivatives as BET inhibitors for cancer treatment” (Bioorg Med Chem Lett, 2017)

Assays:
[1] = target: T1, Bromodomain-containing protein 4 (Homo sapiens, UniProt O60885); test: Inhibition of BRD4 BD1-BD2 (unknown origin) using tetraacetylated histone peptide as substrate after 2 hrs by alphascreen assay
[2] = Antiproliferative activity against human TY82 cells; assay type: functional, cell-based
THP-1 = test: Antiproliferative activity against human THP1 cells; assay type: functional, cell-based
[3] = Stability in mouse liver microsomes assessed as parent compound remaining after 30 mins; assay type: ADME, microsome; details: read-out: Stability
Outline: (§1)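 Incubated in vitro with mouse, rat or human liver microsomes for 30 minutes. Result expressed as percent of parent compound remaining.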

[4] = Stability in human liver microsomes assessed as parent compound remaining after 30 mins; assay type: ADME, microsome; details: read-out: Stability; outline: as §1
[5] = Cell cycle arrest in human TY82 cells assessed as accumulation at G1 phase at 1 uM after 24 hrs by DAPI staining based assay (reference value: 73%); assay type: functional
[6] = Cell cycle arrest in human TY82 cells assessed as accumulation at S phase at 1 uM after 24 hrs by DAPI staining based assay (reference value: 11%); assay type: functional
[7] = Cell cycle arrest in human TY82 cells assessed as accumulation at G2/M phase at 1 uM after 24 hrs by DAPI staining based assay (reference value: 9%); assay type: functional
[8] = Cell cycle arrest in human TY82 cells assessed as accumulation at sub-G1 phase at 3 uM after 24 hrs by DAPI staining based assay (reference value: 6%); assay type: functional
[9] = Cell cycle arrest in human TY82 cells assessed as accumulation at G1 phase at 3 uM after 24 hrs by DAPI staining based assay (reference value: 73%); assay type: functional
[10] = Cell cycle arrest in human TY82 cells assessed as accumulation at S phase at 3 uM after 24 hrs by DAPI staining based assay (reference value: 11%); assay type: functional
[11] = Cell cycle arrest in human TY82 cells assessed as accumulation at G2/M phase at 3 uM after 24 hrs by DAPI staining based assay (reference value: 9%); assay type: functional
[12] = Cell cycle arrest in human TY82 cells assessed as accumulation at G1 phase at 10 uM after 24 hrs by DAPI staining based assay (reference value: 73%); assay type: functional
[13] = Cell cycle arrest in human TY82 cells assessed as accumulation at S phase at 10 uM after 24 hrs by DAPI staining based assay (reference value: 11%); assay type: functional
[14] = target: T1, Bromodomain-containing protein 4; test: Binding affinity to BRD4 BD1 (unknown origin)
[15] = target: T1, Bromodomain-containing protein 4; test: Binding affinity to BRD4 BD2 (unknown origin)
[16] = target: Bromodomain-containing protein 1 (Homo sapiens) (UniProt O95696); test: Inhibition of human partial length BRD1 (E556 to A688 residues) expressed in bacterial expression system assessed as residual activity at 500 nM relative to control by BROMOscan assay
[17] = target: ATPase family AAA domain-containing protein 2B (Homo sapiens) (UniProt Q9ULI0); test: Inhibition of human partial length ATAD2B (Q955 to R1082 residues) expressed in bacterial expression system assessed as residual activity at 500 nM relative to control by BROMOscan assay
Sequence of ATPase family AAA domain-containing protein 2B (Homo sapiens) (Q9ULI0 whole entry, the tested form may be a part): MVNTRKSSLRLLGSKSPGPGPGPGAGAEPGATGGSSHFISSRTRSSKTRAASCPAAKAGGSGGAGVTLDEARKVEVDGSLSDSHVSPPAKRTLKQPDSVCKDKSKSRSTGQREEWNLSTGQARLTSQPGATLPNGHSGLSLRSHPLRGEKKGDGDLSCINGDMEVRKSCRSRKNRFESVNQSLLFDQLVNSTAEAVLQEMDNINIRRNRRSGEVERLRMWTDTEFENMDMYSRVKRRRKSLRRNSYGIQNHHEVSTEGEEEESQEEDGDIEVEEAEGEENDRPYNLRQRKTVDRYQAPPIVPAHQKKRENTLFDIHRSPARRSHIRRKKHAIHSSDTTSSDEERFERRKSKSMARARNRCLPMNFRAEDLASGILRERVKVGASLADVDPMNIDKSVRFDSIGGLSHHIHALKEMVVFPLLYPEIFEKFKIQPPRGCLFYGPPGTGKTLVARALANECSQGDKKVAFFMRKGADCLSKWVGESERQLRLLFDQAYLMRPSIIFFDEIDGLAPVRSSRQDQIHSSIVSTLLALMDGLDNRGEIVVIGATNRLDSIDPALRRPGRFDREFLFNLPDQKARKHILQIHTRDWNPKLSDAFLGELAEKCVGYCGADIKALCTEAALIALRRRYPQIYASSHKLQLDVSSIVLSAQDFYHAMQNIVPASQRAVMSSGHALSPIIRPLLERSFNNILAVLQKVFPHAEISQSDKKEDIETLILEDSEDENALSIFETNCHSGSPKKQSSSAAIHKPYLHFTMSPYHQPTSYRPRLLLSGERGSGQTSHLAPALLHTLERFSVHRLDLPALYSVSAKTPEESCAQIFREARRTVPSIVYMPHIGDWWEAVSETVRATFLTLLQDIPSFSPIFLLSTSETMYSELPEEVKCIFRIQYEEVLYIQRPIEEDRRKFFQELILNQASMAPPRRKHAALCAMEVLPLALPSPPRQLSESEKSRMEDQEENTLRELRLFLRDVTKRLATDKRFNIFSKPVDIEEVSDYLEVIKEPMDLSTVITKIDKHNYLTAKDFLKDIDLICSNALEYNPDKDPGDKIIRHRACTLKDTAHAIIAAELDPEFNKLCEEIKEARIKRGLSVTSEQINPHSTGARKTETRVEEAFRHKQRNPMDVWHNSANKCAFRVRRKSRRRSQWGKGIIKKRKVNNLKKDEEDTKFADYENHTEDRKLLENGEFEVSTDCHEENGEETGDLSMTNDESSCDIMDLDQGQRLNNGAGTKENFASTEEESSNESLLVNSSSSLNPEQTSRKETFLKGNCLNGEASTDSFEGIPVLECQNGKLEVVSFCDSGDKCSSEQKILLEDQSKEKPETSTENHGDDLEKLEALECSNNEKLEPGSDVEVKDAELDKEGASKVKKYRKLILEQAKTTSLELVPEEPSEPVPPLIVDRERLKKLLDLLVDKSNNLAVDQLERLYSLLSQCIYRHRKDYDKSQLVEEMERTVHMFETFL

[18] = target: Bromodomain adjacent to zinc finger domain protein 2B (Homo sapiens) (UniProt Q9UIF8); test: Inhibition of human partial length BAZ2B (S2054 to S2168 residues) expressed in bacterial expression system assessed as residual activity at 500 nM relative to control by BROMOscan assay
Sequence of Bromodomain adjacent to zinc finger domain protein 2B (Homo sapiens) (Q9UIF8 whole entry, the tested form may be a part): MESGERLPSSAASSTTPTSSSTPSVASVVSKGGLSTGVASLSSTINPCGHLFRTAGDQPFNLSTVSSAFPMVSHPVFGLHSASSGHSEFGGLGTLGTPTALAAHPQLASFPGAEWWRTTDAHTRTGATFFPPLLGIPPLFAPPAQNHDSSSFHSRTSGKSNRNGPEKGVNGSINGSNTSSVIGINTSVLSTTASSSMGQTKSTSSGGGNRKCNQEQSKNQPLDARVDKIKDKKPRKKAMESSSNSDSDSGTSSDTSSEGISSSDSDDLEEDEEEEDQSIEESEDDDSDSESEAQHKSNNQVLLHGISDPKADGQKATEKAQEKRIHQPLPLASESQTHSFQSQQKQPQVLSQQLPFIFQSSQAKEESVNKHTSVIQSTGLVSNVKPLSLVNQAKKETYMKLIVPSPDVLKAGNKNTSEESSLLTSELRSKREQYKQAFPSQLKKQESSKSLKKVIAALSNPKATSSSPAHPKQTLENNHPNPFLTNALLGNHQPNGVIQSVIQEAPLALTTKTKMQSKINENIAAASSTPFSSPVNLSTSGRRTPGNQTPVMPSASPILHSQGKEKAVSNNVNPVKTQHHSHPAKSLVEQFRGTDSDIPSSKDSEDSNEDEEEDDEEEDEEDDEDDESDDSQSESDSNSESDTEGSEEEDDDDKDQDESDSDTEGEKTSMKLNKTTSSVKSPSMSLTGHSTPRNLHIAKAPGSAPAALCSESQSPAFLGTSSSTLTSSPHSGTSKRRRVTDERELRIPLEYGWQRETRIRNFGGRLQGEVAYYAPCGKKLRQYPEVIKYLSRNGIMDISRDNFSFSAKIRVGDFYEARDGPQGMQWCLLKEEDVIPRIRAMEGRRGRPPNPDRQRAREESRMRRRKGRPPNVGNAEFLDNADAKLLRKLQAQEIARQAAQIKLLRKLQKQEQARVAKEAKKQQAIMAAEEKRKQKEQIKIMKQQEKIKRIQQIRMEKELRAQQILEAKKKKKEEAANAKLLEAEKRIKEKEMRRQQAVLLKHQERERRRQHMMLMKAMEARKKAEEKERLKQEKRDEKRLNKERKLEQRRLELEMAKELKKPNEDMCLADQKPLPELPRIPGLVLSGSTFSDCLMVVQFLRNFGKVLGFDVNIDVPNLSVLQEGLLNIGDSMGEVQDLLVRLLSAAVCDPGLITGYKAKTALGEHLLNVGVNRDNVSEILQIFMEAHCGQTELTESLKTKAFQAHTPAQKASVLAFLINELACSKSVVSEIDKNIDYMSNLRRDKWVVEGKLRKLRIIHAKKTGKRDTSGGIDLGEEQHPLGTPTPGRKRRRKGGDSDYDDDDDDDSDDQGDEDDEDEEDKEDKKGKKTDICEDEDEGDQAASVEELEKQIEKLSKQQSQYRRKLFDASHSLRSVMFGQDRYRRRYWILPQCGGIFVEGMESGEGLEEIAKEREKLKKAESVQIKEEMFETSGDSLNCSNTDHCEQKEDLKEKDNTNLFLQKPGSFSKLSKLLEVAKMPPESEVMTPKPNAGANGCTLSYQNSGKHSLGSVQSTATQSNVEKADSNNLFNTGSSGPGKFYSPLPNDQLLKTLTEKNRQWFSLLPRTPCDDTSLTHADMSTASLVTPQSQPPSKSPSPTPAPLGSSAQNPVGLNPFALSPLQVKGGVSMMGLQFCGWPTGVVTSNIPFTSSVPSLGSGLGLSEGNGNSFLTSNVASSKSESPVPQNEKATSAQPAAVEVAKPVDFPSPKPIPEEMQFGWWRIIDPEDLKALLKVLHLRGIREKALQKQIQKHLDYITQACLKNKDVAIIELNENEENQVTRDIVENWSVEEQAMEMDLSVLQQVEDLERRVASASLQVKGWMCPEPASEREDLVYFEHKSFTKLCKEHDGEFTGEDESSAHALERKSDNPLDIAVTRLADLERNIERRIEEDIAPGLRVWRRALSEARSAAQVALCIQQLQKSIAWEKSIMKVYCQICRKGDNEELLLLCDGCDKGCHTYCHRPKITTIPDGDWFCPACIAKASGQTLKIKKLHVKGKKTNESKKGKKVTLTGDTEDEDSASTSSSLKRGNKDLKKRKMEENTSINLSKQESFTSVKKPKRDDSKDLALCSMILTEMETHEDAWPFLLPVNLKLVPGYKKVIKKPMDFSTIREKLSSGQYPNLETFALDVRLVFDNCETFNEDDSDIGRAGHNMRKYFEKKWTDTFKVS

[19] = target: T1, Bromodomain-containing protein 4; test: Inhibition of human partial length BRD4 BD2 (K333 to E460 residues) expressed in bacterial expression system assessed as residual activity at 500 nM relative to control by BROMOscan assay
[20] = target: Bromodomain testis-specific protein (Homo sapiens) (UniProt Q58F21); test: Inhibition of human partial length BRDT BD1 (N21 to E137 residues) expressed in bacterial expression system assessed as residual activity at 500 nM relative to control by BROMOscan assay
[21] = target: Bromodomain and PHD finger-containing protein 3 (Homo sapiens) (UniProt Q9ULD4); test: Inhibition of human partial length BRPF3 (E588 to G701 residues) expressed in bacterial expression system assessed as residual activity at 500 nM relative to control by BROMOscan assay
[22] = target: Nucleosome-remodeling factor subunit BPTF (Homo sapiens) (UniProt Q12830); test: Inhibition of human partial length FALZ (S2791 to H2911 residues) expressed in bacterial expression system assessed as residual activity at 500 nM relative to control by BROMOscan assay
[23] = target: Histone acetyltransferase KAT2A (Homo sapiens) (UniProt Q92830); test: Inhibition of human partial length GCN5L2 (E726 to K837 residues) expressed in bacterial expression system assessed as residual activity at 500 nM relative to control by BROMOscan assay
[24] = target: SWI/SNF-related matrix-associated actin-dependent regulator of chromatin subfamily A member 2 (Homo sapiens) (UniProt P51531); test: Inhibition of human partial length SMARCA2 (S1377 to Q1486 residues) expressed in bacterial expression system assessed as residual activity at 500 nM relative to control by BROMOscan assay
[25] = target: Transcription intermediary factor 1-alpha (Homo sapiens) (UniProt O15164); test: Inhibition of human partial length TRIM24-phd-bromo (P790 to P977 residues) expressed in bacterial expression system assessed as residual activity at 500 nM relative to control by BROMOscan assay
Sequence of Transcription intermediary factor 1-alpha (Homo sapiens) (O15164 whole entry, the tested form may be a part): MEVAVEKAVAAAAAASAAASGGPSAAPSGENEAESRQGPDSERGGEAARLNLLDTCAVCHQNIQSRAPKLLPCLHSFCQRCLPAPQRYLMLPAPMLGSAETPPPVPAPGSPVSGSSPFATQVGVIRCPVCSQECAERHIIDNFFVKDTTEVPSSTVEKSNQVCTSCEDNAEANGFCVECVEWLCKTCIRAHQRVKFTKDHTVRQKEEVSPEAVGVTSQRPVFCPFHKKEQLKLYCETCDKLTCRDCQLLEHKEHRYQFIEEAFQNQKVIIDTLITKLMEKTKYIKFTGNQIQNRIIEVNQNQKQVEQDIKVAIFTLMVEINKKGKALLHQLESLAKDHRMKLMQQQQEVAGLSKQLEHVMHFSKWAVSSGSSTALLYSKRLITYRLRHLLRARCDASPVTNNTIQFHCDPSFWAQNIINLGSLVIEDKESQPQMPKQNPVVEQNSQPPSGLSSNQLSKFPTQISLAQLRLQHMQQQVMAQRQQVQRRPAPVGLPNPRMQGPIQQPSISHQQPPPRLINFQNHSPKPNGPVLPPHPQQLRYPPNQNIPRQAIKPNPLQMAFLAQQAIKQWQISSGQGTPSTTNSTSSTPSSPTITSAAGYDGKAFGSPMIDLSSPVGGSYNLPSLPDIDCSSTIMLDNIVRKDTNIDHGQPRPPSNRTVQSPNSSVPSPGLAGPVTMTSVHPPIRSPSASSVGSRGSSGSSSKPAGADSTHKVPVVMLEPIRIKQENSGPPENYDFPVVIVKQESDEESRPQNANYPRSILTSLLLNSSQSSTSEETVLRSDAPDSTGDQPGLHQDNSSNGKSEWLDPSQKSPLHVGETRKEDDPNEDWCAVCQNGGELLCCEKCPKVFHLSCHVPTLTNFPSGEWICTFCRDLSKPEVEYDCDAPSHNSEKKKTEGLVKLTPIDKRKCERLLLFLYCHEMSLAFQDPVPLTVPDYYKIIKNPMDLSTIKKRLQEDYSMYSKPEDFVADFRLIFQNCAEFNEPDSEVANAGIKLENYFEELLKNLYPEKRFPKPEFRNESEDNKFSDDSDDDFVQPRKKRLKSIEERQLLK

[26] = target: E3 ubiquitin-protein ligase TRIM33 (Homo sapiens) (UniProt Q9UPN9); test: Inhibition of human partial length TRIM33-phd-bromo (D882 to A1087 residues) expressed in bacterial expression system assessed as residual activity at 500 nM relative to control by BROMOscan assay
[27] = target: Bromodomain and WD repeat-containing protein 1 (Homo sapiens) (UniProt Q9NSI6); test: Inhibition of human partial length WDR9 BD2 (A1310 to E1430 residues) expressed in bacterial expression system assessed as residual activity at 500 nM relative to control by BROMOscan assay
Rattus norvegicus [28] = test: Tmax in rat at 20 mg/kg, po; assay type: ADME, organism-based; details: in vivo
Outline: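 Rat pharmacokinetics after a single intravenous dose of 2 mg/kg or oral doses of 5 mg/kg and 20 mg/kg. Reported parameters are Tmax, Cmax, T1/2, AUCt, AUC∞, CL, Vss and F(%). CL, Vss and F come from the intravenous/oral 2 and 5 mg/kg arms.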

Rattus norvegicus [29] = test: Cmax in rat at 20 mg/kg, po; assay type: ADME, organism-based; set-up: dose 20 mg/kg, route oral; details: in vivo
Outline: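 Peak plasma level after single oral dosing in rat at 5 or 20 mg/kg. Cmax is given in mg/mL as printed, with Tmax in hours.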

[30] = AUCt in rat at 20 mg/kg, po; assay type: ADME, organism-based; details: in vivo
Outline: (§2)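 Rat pharmacokinetics with single dosing, either intravenous at 2 mg/kg or oral at 5 or 20 mg/kg. AUC is reported both to the last time point (AUCt) and extrapolated to infinity, in ug.hr/mL.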

Rattus norvegicus [31] = test: AUCinfinity in rat at 20 mg/kg, po; assay type: ADME, organism-based; set-up: dose 20 mg/kg, time infinity, route oral; details: in vivo; outline: as §2

IC50 [1]: 68 nM
IC50 (THP-1): 1600 nM
remaining at 0.5 h [3]: 0.024%
remaining at 0.5 h [4]: 92%
Kd [14]: 27 nM
Kd [15]: 9 nM
Activity [16]: 100%
Activity [17]: 96%
Activity [18]: 93%
Activity [19]: 16%
Activity [20]: 19%
Activity [21]: 87%
Activity [22]: 90%
Activity [23]: 100%
Activity [24]: 100%
Activity [25]: 100%
Activity [26]: 100%
Activity [27]: 100%
Tmax (Rattus norvegicus [28]): 1.3 h
Cmax (Rattus norvegicus [29]): 4.6 µg/mL
AUC(0-t) [30]: 20600 ng·h/mL
AUC (Rattus norvegicus [31]): 25.3 µg·h/mL
SMILES: Cc1nnc2c(Nc3cccc(CNC(=O)C(C)C)c3)nc3ccccc3n12
IC50 [2]: 2500 nM
Activity [5]: 81%
Activity [6]: 6%
Activity [7]: 8%
Activity [8]: 4%
Activity [9]: 89%
Activity [10]: 2%
Activity [11]: 4%
Activity [12]: 88%
Activity [13]: 2%
